In PMC11299136 (ACS Applied Materials & Interfaces, 2024):

B1: bovine trypsin (protein, UniProt P00760 24-246, looked up)
Serine protease 1: IVGGYTCGANTVPYQVSLNSGYHFCGGSLINSQWVVSAAHCYKSGIQVRLGEDNINVVEGNEQFISASKSIVHPSYNSNTLNNDIMLIKLKSAASLNSRVASISLPTSCASAGTQCLISGWGNTKSSGTSYPDVLKCLKAPILSDSSCKSAYPGQITSNMFCAGYLEGGKDSCQGDSGGPVVCSGKLQGIVSWGSGCAQKNKPGVYTKVCNYVSWIKQTIASN

Key:
[1] = system: HepG2 cells; assay: Cellular toxicity, MTT assay; type: cell-based, human; details: 2–128 μL fluorous solvent added to culture medium, 48 h
In short: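 HepG2 cells seeded at 2000 cells/well and allowed to adhere overnight. Dispersant at 10 nM–1 mM in culture medium, or 2–128 μL fluorous solvent added to the medium, for 48 h. Serum-free medium served as the negative control and 20% DMSO in serum-free medium as the positive control. Then 0.5 mg/mL MTT in serum-free medium for 2 h, formazan dissolved in DMSO, A540 read. Viability was normalized between the two controls.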

[2] = system: bacteria; assay: Control bacterial viability; type: cell-based; details: component alone: PFOc mixed with bacterial media, or PD-7 added to PBS
[3] = Temperature-dependent circular dichroism; type: physicochemical
In short: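 Proteins were either diluted in PBS or dispersed in PFOc with 1 mM dispersant. The aqueous samples were heated between 40 and 90 °C, with a CD spectrum taken at each temperature. The PFOc dispersions were heat-treated at 40, 55, 70 and 85 °C for 15 min each, then mixed with PBS to elute the protein before CD. Each condition was run in triplicate, and representative spectra were reported.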

[4] = dispersed in PFOc using PD-7, heated up to 85 °C

Molecule | toxicity toward human liver cells [1] | MIC / bacterial viability [2] | change in secondary structure on heating (CD) [3, 4] | change in secondary structure on heating (CD) ([3]; saline (PBS) control formulation, 40–85 °C)
FC(F)(F)C(F)(F)C(F)(F)C(F)(F)C(F)(F)C(F)(F)C(F)(F)C(F)(F)F [PFOc, perfluorooctane] | biocompatible | no MIC could be calculated |  | 
bovine serum albumin [BSA] |  |  | minimal changes in secondary structure | 
rabbit serum immunoglobulin [IgG] |  |  | minimal changes in secondary structure | 
β-galactosidase |  |  | minimal changes in secondary structure | 
B1 |  |  | minimal changes in secondary structure | minimal change in structure
